Screening results deposited in PubChem BioAssay by several laboratories.
EP2 modulator: EP2 receptor (human) modulation | P43116 | induction, % at 25 µM | actives 0.83% (n = 260,000) | EP2-expressing cells, cAMP HTRF FRET, PGE2 co-stimulation;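 active = compounds whose cAMP rise, as percent of the full-agonist control response, exceeds 60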;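 note: rat C6 glioma line stably carrying human EP2 under a CMV promoter; the protocol text gives 20 µM as final concentration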
Thrombin inh: inhibitors of human thrombin; AID 1046; actives 0.26% (n = 220,000); P00734; alpha-thrombin, Boc-VPR-AMC fluorogenic substrate cleavage; inhibition, % at 5 µM;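 active = inhibition at or above 40%; inactive = inhibition below 40%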
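System: human alpha-thrombin protein; Compound dosing: one concentration per compound, 5 µM, with 0.2% DMSO; Timing: reaction at room temperature; Technique: AMC fluorescence, 355/460 nm; Controls: enzyme without compound as high, wells lacking enzyme as low.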
KLK5 inh: inhibitors of human kallikrein 5; Q9Y337; recombinant hK5, fluorogenic AMC substrate cleavage; inhibition, % at 5 µM; actives 0.59% (n = 210,000);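 active = inhibition of 40% or more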
FXIa inh: factor XIa (human) inhibition; P03951; purified FXIa, Boc-Glu-Ala-Arg-AMC fluorogenic substrate; inhibition, % at 5 µM; actives 0.14% (n = 220,000); AID 798;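 active = inhibition of at least 40%; inactive = inhibition below 40%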;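 note: fluorescence of freed AMC excited at 355 nm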
EP2 antag: inhibitors of human EP2 prostaglandin E2 receptor; P43116; C6 glioma cells expressing human EP2, cAMP TR-FRET; cells stimulated with saturating PGE2; inhibition, % at 25 µM; actives 0.52% (n = 260,000); AID 1422;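 active = percent inhibition above 40 after rounding to a whole number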;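 note: rat C6 glioma host cells with rolipram phosphodiesterase inhibitor present; the protocol text gives 20 µM as final concentration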
FXIIa inh 1536: blocks human coagulation factor XIIa protease activity; purified FXIIa, Boc-QGR-AMC fluorogenic substrate, 2 h; inhibition, % at 5 µM; actives 0.3% (n = 220,000); AID 800; in the data active = inhibition above about 40%
Target sequence (P00748 20-372 limits assumed): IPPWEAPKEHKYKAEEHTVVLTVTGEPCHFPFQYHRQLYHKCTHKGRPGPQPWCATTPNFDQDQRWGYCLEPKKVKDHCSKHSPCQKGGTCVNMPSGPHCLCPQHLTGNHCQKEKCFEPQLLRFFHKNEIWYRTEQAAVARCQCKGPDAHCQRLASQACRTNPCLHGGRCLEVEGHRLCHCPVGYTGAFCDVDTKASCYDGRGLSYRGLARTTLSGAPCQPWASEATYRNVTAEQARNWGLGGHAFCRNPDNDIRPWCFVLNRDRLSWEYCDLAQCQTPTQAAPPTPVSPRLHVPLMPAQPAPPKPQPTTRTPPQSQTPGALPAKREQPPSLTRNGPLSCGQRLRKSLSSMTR
Target sequence (P00748 373-615 limits assumed): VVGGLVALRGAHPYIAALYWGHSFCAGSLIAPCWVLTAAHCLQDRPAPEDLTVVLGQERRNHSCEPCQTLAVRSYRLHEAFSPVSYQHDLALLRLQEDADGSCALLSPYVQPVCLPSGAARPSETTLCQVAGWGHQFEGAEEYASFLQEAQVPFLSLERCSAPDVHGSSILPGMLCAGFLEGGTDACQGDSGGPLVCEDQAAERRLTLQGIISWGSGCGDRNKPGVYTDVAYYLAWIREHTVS
A number is an active result; n = inactive; x = no result given. Most compounds without a hit are left out; they make up all but 2.1% or so of the library.

SMILES	EP2 modulator	Thrombin inh	KLK5 inh	FXIa inh	EP2 antag	FXIIa inh 1536
O=C(NNc1c(Cl)cc(Cl)cc1Cl)c1n[nH]c(=O)c2ccccc12	n	n	n	n	n	74
CCn1cc(C(=O)O)c(=O)c2cc(F)c(N3CCN(C(=O)C4CCCO4)CC3)cc21 (stereo unspecified)	n	x	x	x	n	x
COc1cnn(-c2ccccc2)c(=O)c1SCc1ccc(Cl)c(Cl)c1	n	n	n	n	n	n
CCC(CN1CCOCC1)NC(=O)Cc1cc(C(C)=O)ccc1OC (stereo unspecified)	n	x	x	x	n	x
C=C(C)CSc1nnc(-c2ccc(OC)cc2)n1N	n	n	45	n	n	n
COC(=O)c1c(NC(=O)CN2CCOCC2)sc2c1CCC(C)C2 (stereo unspecified)	61.4	n	n	n	n	n
COc1ccc(-c2cc(-c3cc(F)ccc3O)[nH]n2)cc1OC	n	n	n	n	66	n
COc1ccc2c(c1)S/C(=C\C(=O)c1ccncc1)N2C	n	n	n	n	n	n
O=C(CN1CCOCC1)Nc1sc2c(c1C(=O)c1ccc(Cl)cc1)CCC2	62.4	x	x	x	n	x
Cn1c(=O)c2[nH]c(CS(=O)(=O)Cc3nc4c([nH]3)c(=O)n(C)c(=O)n4C)nc2n(C)c1=O	n	x	x	x	50.4	x
N=c1oc2cc(O)ccc2cc1C(=O)Nc1cccc(Cl)c1Cl	n	x	x	x	n	x
CNC(=S)N1CCC(NC(=O)NC2CCCCC2)CC1	n	x	x	x	n	x
Cc1nn2c(CN(C(=O)CN3CCOCC3)c3ccccc3)nnc2c2ccccc12	n	n	n	n	n	42
Cc1ccc(C2C=C(c3ccccc3)Nc3nc(N4C(=O)CCC4=O)nn32)cc1 (stereo unspecified)	n	48.1	n	n	n	n
COc1ccc(CCN(C(=O)CCCl)c2nc(-c3ccccc3)cs2)cc1OC	n	x	x	x	n	x
CCOc1ccc(C(=O)C[N+]2=C(C)c3cccn3CC2)cc1	n	x	x	x	n	x
Clc1cccc(-c2nc(NCCCN3CCOCC3)c3ccccc3n2)c1	n	n	x	n	n	n
COc1ccc(N2CCN(c3ccc(NC(=O)C4CCCCC4)cc3C#N)CC2)cc1	n	n	n	n	n	n
Cc1ccc(NCc2cccnc2)c(Br)c1	n	n	47	n	n	n
CCn1nc(CC(=O)N2CCCCC2c2nc3ccccc3[nH]2)c2ccccc2c1=O (stereo unspecified)	n	x	x	x	x	x
O=C(N/N=C/c1cccc([N+](=O)[O-])c1)c1cccc2cc[nH]c12	n	n	n	n	n	n
Nc1c(C(=O)c2ccc(Cl)cc2)sc2c1c(=O)[nH]c(=O)n2-c1ccccc1	n	n	n	n	n	n
O=C(c1cc2sccc2n1Cc1ccccc1)N1CCc2ccccc21	63.8	n	n	n	n	n
COc1ccc(C(=O)NC(=S)Nc2cccc(Cl)c2N2CCOCC2)cc1[N+](=O)[O-]	n	n	42.4	n	n	n
O=C(Nc1ccccc1-c1nc2ccccc2s1)c1cccnc1Cl	63	n	n	n	n	n
SMILES	EP2 modulator	Thrombin inh	KLK5 inh	FXIa inh	EP2 antag	FXIIa inh 1536
Fc1ccc(-c2nc3cnccn3c2NCc2ccc3c(c2)OCO3)cc1F	n	x	x	x	x	x
C=C(C)CNC(=S)Nc1cccc(N)n1	n	n	41	48	n	n
CCOC(=O)c1c(CCl)nc2ccccc2c1-c1ccccc1	87.2	n	n	n	n	n
COCCN(Cc1cc2cc(C)cc(C)c2[nH]c1=O)C(=O)Nc1ccc(C(C)C)cc1	n	x	x	x	n	x
CC(C)C(NC(=O)OC(C)(C)C)C(=O)NC(CCC(=O)OCc1ccccc1)C(N)=O (stereo unspecified)	n	n	n	n	n	n
COC(=O)c1cc2sccc2n1Cc1ccc(C)cc1	63.9	n	n	n	n	n
Cc1ccccc1NNC(=O)C(=O)NNc1ccccc1C	n	n	50	n	n	n
Cc1cc2cc(CN(Cc3ccco3)Cc3nnnn3C3CCCCC3)c(=O)[nH]c2cc1C	n	x	x	x	n	x
CCOc1cc(C2NC(=O)NC(C)=C2C(C)=O)c(Cl)cc1OCC(=O)O (stereo unspecified)	n	x	x	x	n	x
COc1ccccc1C1(NC(=O)CCc2ccc(C)o2)CCCC1	n	x	x	x	x	x
CN(C)C(CNS(=O)(=O)c1ccc2c(c1)oc(=O)n2C)c1ccc(F)cc1 (stereo unspecified)	n	x	x	x	n	x
CCN(CC)CC(=O)NCC1(c2ccccc2)CCCC1	n	n	n	n	n	n
O=C(Nc1ccccc1N1CCOCC1)c1ccc2nc[nH]c2c1	n	56.5	n	n	n	n
CCOC(=O)c1cc(NC(=O)c2ccoc2C)cc(C(=O)OCC)c1	n	n	n	n	n	n
Cc1cc2ccccc2n2c(SCC(=O)N3CCc4ccccc43)nnc12	n	x	x	x	n	x
Cc1ccc(OCC(=O)N2CCCCC2)c(Br)c1	n	n	48	n	n	n
CC(C)Sc1cc(N2CCCC2)nc(-c2ccccc2)n1	n	n	n	n	n	n
COc1ccc(Cl)cc1NC(=O)COC(=O)c1ccco1	n	x	x	x	n	x
CCc1nc2sc3c(c2c2nnc(SCC(=O)NCc4ccc5c(c4)OCO5)n12)CCC(C)C3 (stereo unspecified)	80	x	x	x	n	x
C=CCn1c(SCC(=O)Nc2ccccc2C)nc2sc3c(c2c1=O)CCC3	n	x	x	x	n	x
O=C(Oc1ccc2ccc(=O)oc2c1)c1cccs1	n	n	n	51	n	62
CCCn1c(CN2CCc3c(nc(N4CCOCC4)[nH]c3=O)C2)nc2ccccc21	n	x	x	x	x	x
CCCCCC(=O)Nc1cccc(C2=NOC3(C2)C[C@@H](C(N)=O)N(C(=O)c2cc([N+](=O)[O-])cc([N+](=O)[O-])c2C)C3)c1 (stereo partly specified)	n	n	n	40	n	n
CC(=O)Oc1ccc2ccc(=O)oc2c1	n	n	n	n	n	n
O=c1c2ccccc2sc2c(CO)ccc(NCCN3CCCCC3)c12	n	x	x	x	58.3	x
SMILES	EP2 modulator	Thrombin inh	KLK5 inh	FXIa inh	EP2 antag	FXIIa inh 1536
O=C(CSc1nnc(-c2ccccc2Cl)o1)N1c2ccccc2CCc2ccccc21	n	x	x	x	n	x
N#CCSc1nnc(COc2cccc3ccccc23)n1-c1ccccc1	n	n	n	n	n	n
Cc1ccc(C)c(NC(=O)CN(C)C(=O)CCN2C(=O)c3ccccc3C2=O)c1	n	n	53.1	n	n	46.0
O=Cc1ccccc1Oc1ccccc1	n	n	n	n	n	n
CN1CCN(CC(=O)N2c3ccccc3Sc3cc4ccccc4cc32)CC1	n	x	x	x	44.8	x
CC(=O)Nc1ccc(NC(=O)CSc2ncnn2-c2ccccc2)cc1	n	n	n	n	n	42.7
COc1cc(C(=O)ON=C2C=C(C)C(=O)C(C)=C2)cc(OC)c1OC	n	n	n	n	n	90
Cc1nc2ccccc2c(=O)n1NC(=O)c1ccccc1Cl	n	n	n	n	n	n
OCCCCCN=c1cc(-c2ccccc2)oc2ccc(Cl)cc12	n	60	69	n	n	n
